High-throughput results deposited in PubChem by several laboratories.
The list is not random: actives were taken first. Their share in the collection is about 1.3%.
HMGR II inh: inhibitors of class II HMG-CoA reductase from Enterococcus faecalis; purified E. faecalis HMGR, NADPH absorbance 340 nm kinetic; inhibition, % at 10 µM; actives 0.41% (n = 190,000); AID 1066;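 active = inhibition above a set limit, the median over all tested compounds plus 3 SD, cut at about 9.5% in these data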;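 note: enzyme runs in reverse so mevalonate oxidation gives rising NADPH absorbance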
BB579 growth dn: yeast BB579 growth reduction in restrictive medium; S. cerevisiae BB579 growth, OD615, 48 h; inhibition, % at 10 µM; actives 0.51% (n = 140,000);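 active = inhibition above a set limit, 3 SD over the mean compound inhibition, cut at about 44% in these data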
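System: Saccharomyces cerevisiae DeaD strain BB579, replicative lifespan model yeast | Buffer or medium: Restrictive glucose-based CSMM-D medium | Times: 4 h preincubation and 48 h exposure at 30 °C | Detection: OD615 turbidity measurement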
SDO1 yeast rescue: sdo1-depleted yeast growth rescue | AID 817 | actives 0.21% (n = 140,000) | z-score at 10 µM | S. cerevisiae sdo1-depleted JHY4D growth rescue, OD600 30 h; hits give high values; pdr5 snq2 efflux-pump mutant strain;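 active = z-score above 3 at both the 24 hr and the 30 hr optical density reads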
Yeast lifespan up: yeast lifespan extension; S. cerevisiae growth with nicotinamide, OD615; deaD strain in restrictive glucose medium; inhibition of the nicotinamide effect, % at 10 µM; actives 0.68% (n = 130,000); AID 775;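 active = inhibition above a set limit, placed 3 SD over the median of all compounds, cut at about 26% in these data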
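assay system = DeaD-strain S. cerevisiae | buffer or medium = restrictive glucose medium | reagent = 1.5 mM nicotinamide | compound = 10 µM single point, 0.25% DMSO | incubation = 48 h compound exposure at 30 °C, humidified | signal = OD615 measurement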
Numbers stand for hits.

CC(Oc1ccc(-n2cnnn2)cc1)C(=O)O (centres undefined) was read as HMGR II inh inactive.
Screening c1cnc(N2CCN(Cc3c[nH]c4ccccc34)CC2)nc1 returned HMGR II inh inactive, BB579 growth dn inactive, SDO1 yeast rescue inactive and Yeast lifespan up inactive.
Screening Cc1nn(-c2ccccc2)c2sc(-c3n[nH]c(=S)o3)cc12 returned HMGR II inh inactive, BB579 growth dn 72, SDO1 yeast rescue inactive and Yeast lifespan up inactive.
For CCN(CC(=O)Nc1c(F)cccc1F)C(=O)COc1ccc2c(C)cc(=O)oc2c1 the results were HMGR II inh inactive.
CCCCCCCCC(=O)N/N=C/c1ccccn1 was read as HMGR II inh inactive, BB579 growth dn inactive, SDO1 yeast rescue inactive and Yeast lifespan up inactive.
Screening CC(C)(C)OC(=O)N[C@@H](Cc1ccccc1)c1nnc(S(=O)(=O)Cc2ccccc2)o1 returned HMGR II inh inactive, BB579 growth dn inactive, SDO1 yeast rescue inactive and Yeast lifespan up inactive.
`COc1ccc(C(=O)NCC(=O)OCC(=O)c2ccc3c(c2)OCCO3)cc1` gave HMGR II inh inactive, BB579 growth dn inactive, SDO1 yeast rescue inactive and Yeast lifespan up inactive.
CN(C)c1ccc2c3c(ccc(N(C)C)c13)COC2 was read as HMGR II inh 15.
Cc1ccc(NC(=O)Cn2ccc([N+](=O)[O-])n2)cc1C was read as HMGR II inh inactive.
Screening CC(C)(C)[C@@H]1C=C(C(=O)N2CCN(Cc3ccccc3)CC2)O[C@H](OCc2ccc(CO)cc2)C1 returned HMGR II inh inactive.
`CCOC(=O)c1oc2ccccc2c1NC(=O)c1cccc(OC)c1` gave HMGR II inh inactive, BB579 growth dn inactive, SDO1 yeast rescue inactive and Yeast lifespan up inactive.
O=c1c2cc(NC(=S)N3CCCCCC3)ccc2nc2n1CCCCC2 was read as HMGR II inh inactive.
O=C(CN1C(=O)S/C(=C\c2ccc(F)cc2)C1=O)Nc1cccc(S(=O)(=O)NCc2ccco2)c1 was read as HMGR II inh inactive.
O=C(Nc1ccncc1)c1ccc(C(=O)Nc2ccncc2)cc1 was read as HMGR II inh 18.
`CC(=O)c1c(C)oc2c1C(=O)c1ccccc1C2=O` gave HMGR II inh inactive, BB579 growth dn 62, SDO1 yeast rescue inactive and Yeast lifespan up inactive.
For Cc1cc(N2CCOCC2)nc(SCC(=O)OCc2ccccc2)n1 the results were HMGR II inh 11.
For Cc1cc([N+](=O)[O-])nn1CC(=O)Nc1ccccn1 the results were HMGR II inh inactive.
`Cc1nn(-c2ccc(F)cc2)c2sc(C(=O)O)cc12` gave HMGR II inh inactive, BB579 growth dn 43, SDO1 yeast rescue inactive and Yeast lifespan up inactive.
`CCSC(C)CC1CC(=O)CC(=O)C1` (centres undefined) gave HMGR II inh inactive, BB579 growth dn inactive, SDO1 yeast rescue inactive and Yeast lifespan up inactive.
Screening CCCCCC/C(C)=C1/SC(=S)NC1=O returned HMGR II inh inactive, BB579 growth dn 95, SDO1 yeast rescue inactive and Yeast lifespan up inactive.
`CCOc1ccc(N2C(=O)/C(=C\c3ccccc3OC)S(=O)(=O)C2c2cccc([N+](=O)[O-])c2)cc1` (centres undefined) gave HMGR II inh inactive, BB579 growth dn inactive, SDO1 yeast rescue inactive and Yeast lifespan up inactive.
For O=C(CCl)c1ccc(Cc2ncc(C(F)(F)F)cc2Cl)s1 the results were HMGR II inh inactive, BB579 growth dn inactive, SDO1 yeast rescue inactive and Yeast lifespan up 68.
CC(C)CNC(=O)COc1ncnc2sccc12 was read as HMGR II inh inactive.
`O=C(Nc1ccc(O)cc1)C1CCCO1` (centres undefined) gave HMGR II inh inactive, BB579 growth dn inactive, SDO1 yeast rescue inactive and Yeast lifespan up 53.
For CC(C)OCC(O)Cn1c(N2CCCC2)nc2c1c(=O)[nH]c(=O)n2C (centres undefined) the results were HMGR II inh inactive, BB579 growth dn inactive, SDO1 yeast rescue inactive and Yeast lifespan up inactive.
Screening CC1=NOC(=O)/C1=C/c1ccc(-c2ccc(Cl)cc2)o1 returned HMGR II inh inactive, BB579 growth dn 92, SDO1 yeast rescue inactive and Yeast lifespan up inactive.
O=C(/C=C/c1ccccc1Cl)c1ccccc(=O)c1O was read as HMGR II inh inactive, BB579 growth dn 99, SDO1 yeast rescue inactive and Yeast lifespan up inactive.
`Cc1ccc(-n2c(Cl)c(Cl)nc(Cl)c2=O)cc1` gave HMGR II inh inactive, BB579 growth dn 100, SDO1 yeast rescue inactive and Yeast lifespan up inactive.
For COc1cccc(Oc2cn[nH]c2-c2ccc(O)cc2O)c1 the results were HMGR II inh inactive, BB579 growth dn inactive, SDO1 yeast rescue inactive and Yeast lifespan up inactive.
`CCC1CCCCN1S(=O)(=O)c1ccc(S(=O)(=O)N(Cc2cccs2)C2CC2)cc1` (centres undefined) gave HMGR II inh inactive, BB579 growth dn inactive, SDO1 yeast rescue inactive and Yeast lifespan up 33.
